Experimental data published in ChEMBL document CHEMBL5620393, “New aryl and acylsulfonamides as state-dependent inhibitors of Nav1.3 voltage-gated sodium channel” (Eur J Med Chem, 2023).
Active and inactive are the calls of the source. The calls are words filed in the database; no cut-off is given here.

Experiments:
[1] = target: T1, Sodium channel protein type 3 subunit alpha (Homo sapiens, UniProt Q9NY46); assay: Inhibition of human Nav1.3 expressed in CHO cells under resting state by automated patch clamp electrophysiology analysis; format: cell-based
[2] = target: T1, Sodium channel protein type 3 subunit alpha; assay: Inhibition of human Nav1.3 expressed in CHO cells under inactivated state by automated patch clamp electrophysiology analysis; format: cell-based
[3] = target: T2, Sodium channel protein type 5 subunit alpha (Homo sapiens, UniProt Q14524); assay: Inhibition of human Nav1.5 expressed in Xenopus laevis oocytes at closed state at 1 uM by two electrode voltage-clamp assay; format: cell-based; conditions: oocyte
Summary of the method: (§1)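 TEVC on Nav channels expressed in Xenopus laevis oocytes. Each oocyte was injected with 50 nL cRNA at 1 ng/nL and recorded 1–4 days later at 18–22 °C. Bath (mM): NaCl 96, KCl 2, CaCl2 1.8, MgCl2 2, HEPES 5, pH 7.4. Electrodes held 3 M KCl at 0.8–1.5 MΩ. Compound tested at 1 μM. Mean ± SD, n ≥ 5.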

[4] = target: T2, Sodium channel protein type 5 subunit alpha; assay: Inhibition of human Nav1.5 expressed in CHO cells under tonic pulse 1 by automated patch clamp electrophysiology analysis; format: cell-based
[5] = target: T2, Sodium channel protein type 5 subunit alpha; assay: Inhibition of human Nav1.5 expressed in CHO cells by automated patch clamp electrophysiology analysis
[6] = target: Sodium channel protein type 1 subunit alpha (Homo sapiens) (UniProt P35498); assay: Inhibition of human Nav1.1 expressed in Xenopus laevis oocytes at closed state at 1 uM by two electrode voltage-clamp assay; format: cell-based; conditions: Oocyte; summary of the method: as §1
[7] = target: Sodium channel protein type 2 subunit alpha (Rattus norvegicus) (UniProt P04775); assay: Inhibition of rat Nav1.2 expressed in Xenopus laevis oocytes at closed state at 1 uM by two electrode voltage-clamp assay; format: cell-based; conditions: Oocyte; summary of the method: as §1
[8] = target: Sodium channel protein type 4 subunit alpha (Rattus norvegicus) (UniProt P15390); assay: Inhibition of rat Nav1.4 expressed in Xenopus laevis oocytes at closed state at 1 uM by two electrode voltage-clamp assay; format: cell-based; conditions: Oocyte; summary of the method: as §1
[9] = target: Sodium channel protein type 8 subunit alpha (Mus musculus) (UniProt Q9WTU3); assay: Inhibition of mouse Nav1.6 expressed in Xenopus laevis oocytes at closed state at 1 uM by two electrode voltage-clamp assay; format: cell-based; conditions: Oocyte; summary of the method: as §1
[10] = target: T3, Sodium channel protein type 9 subunit alpha (Homo sapiens, UniProt Q15858); assay: Inhibition of human Nav1.7 expressed in Xenopus laevis oocytes at closed state at 1 uM by two electrode voltage-clamp assay; format: cell-based; conditions: Oocyte; summary of the method: as §1
[11] = target: Sodium channel protein type 10 subunit alpha (Homo sapiens) (UniProt Q9Y5Y9); assay: Inhibition of human Nav1.8 expressed in Xenopus laevis oocytes at closed state at 1 uM by two electrode voltage-clamp assay; format: cell-based; conditions: Oocyte; summary of the method: as §1
[12] = target: T3, Sodium channel protein type 9 subunit alpha; assay: Inhibition of human Nav1.7 expressed in CHO cells under resting state by automated patch clamp electrophysiology analysis; format: cell-based
[13] = target: T3, Sodium channel protein type 9 subunit alpha; assay: Inhibition of human Nav1.7 expressed in CHO cells under inactivated state by automated patch clamp electrophysiology analysis; format: cell-based
[14] = target: T2, Sodium channel protein type 5 subunit alpha; assay: Inhibition of human Nav1.5 expressed in CHO cells under resting state by automated patch clamp electrophysiology analysis; format: cell-based
[15] = target: T2, Sodium channel protein type 5 subunit alpha; assay: Inhibition of human Nav1.5 expressed in CHO cells under inactivated state by automated patch clamp electrophysiology analysis; format: cell-based

Sodium channel protein type 2 subunit alpha (Rattus norvegicus), sequence (P04775 whole entry, looked up): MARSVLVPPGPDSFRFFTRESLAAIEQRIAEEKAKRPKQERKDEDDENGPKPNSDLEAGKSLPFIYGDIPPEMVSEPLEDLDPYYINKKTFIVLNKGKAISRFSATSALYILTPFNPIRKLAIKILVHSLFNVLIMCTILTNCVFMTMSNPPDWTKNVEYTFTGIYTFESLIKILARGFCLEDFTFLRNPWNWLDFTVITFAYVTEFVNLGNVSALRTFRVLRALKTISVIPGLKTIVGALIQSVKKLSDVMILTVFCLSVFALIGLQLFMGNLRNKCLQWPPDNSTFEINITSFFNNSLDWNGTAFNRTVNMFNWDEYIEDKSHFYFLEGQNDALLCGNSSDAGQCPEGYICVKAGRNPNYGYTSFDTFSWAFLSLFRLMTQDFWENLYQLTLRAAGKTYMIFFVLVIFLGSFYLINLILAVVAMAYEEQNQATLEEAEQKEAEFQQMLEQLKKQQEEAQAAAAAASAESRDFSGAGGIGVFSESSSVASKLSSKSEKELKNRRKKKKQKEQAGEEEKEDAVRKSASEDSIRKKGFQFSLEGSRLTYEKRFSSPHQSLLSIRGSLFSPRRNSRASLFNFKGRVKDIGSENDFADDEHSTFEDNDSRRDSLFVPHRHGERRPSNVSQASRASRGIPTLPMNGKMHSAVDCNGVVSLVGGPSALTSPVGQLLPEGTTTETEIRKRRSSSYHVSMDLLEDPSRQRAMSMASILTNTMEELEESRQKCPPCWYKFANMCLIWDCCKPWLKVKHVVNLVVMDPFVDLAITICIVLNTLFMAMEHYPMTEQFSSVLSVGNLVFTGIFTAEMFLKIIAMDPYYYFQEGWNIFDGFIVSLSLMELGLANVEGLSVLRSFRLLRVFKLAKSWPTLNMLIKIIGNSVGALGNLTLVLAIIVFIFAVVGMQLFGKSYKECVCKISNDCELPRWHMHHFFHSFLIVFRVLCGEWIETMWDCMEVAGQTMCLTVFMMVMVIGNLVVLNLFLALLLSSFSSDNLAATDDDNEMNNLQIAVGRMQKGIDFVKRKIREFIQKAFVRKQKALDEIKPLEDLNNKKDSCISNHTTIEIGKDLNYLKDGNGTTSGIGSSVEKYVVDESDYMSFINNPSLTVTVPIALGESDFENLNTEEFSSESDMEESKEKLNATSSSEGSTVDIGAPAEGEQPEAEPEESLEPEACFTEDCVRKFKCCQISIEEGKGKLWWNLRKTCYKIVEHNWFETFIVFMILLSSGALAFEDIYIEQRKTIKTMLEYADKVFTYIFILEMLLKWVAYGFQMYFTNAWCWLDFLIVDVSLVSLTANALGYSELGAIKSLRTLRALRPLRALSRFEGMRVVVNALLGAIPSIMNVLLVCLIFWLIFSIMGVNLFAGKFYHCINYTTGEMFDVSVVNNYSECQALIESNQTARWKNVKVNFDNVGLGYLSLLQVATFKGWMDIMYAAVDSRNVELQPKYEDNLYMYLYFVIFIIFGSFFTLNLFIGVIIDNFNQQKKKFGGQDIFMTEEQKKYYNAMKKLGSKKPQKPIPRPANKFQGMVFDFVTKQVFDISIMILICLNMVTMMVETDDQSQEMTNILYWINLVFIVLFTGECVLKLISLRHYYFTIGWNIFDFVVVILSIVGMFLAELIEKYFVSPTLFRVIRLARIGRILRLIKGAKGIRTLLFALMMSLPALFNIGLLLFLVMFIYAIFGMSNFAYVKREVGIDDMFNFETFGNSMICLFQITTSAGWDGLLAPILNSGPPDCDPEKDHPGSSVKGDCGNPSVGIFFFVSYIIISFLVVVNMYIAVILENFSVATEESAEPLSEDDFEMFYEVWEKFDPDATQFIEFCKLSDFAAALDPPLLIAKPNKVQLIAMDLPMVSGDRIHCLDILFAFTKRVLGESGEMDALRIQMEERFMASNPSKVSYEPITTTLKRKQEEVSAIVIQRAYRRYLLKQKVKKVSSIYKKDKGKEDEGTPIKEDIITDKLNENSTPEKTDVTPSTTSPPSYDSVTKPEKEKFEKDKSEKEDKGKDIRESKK
Sodium channel protein type 10 subunit alpha (Homo sapiens), sequence (Q9Y5Y9 whole entry, looked up): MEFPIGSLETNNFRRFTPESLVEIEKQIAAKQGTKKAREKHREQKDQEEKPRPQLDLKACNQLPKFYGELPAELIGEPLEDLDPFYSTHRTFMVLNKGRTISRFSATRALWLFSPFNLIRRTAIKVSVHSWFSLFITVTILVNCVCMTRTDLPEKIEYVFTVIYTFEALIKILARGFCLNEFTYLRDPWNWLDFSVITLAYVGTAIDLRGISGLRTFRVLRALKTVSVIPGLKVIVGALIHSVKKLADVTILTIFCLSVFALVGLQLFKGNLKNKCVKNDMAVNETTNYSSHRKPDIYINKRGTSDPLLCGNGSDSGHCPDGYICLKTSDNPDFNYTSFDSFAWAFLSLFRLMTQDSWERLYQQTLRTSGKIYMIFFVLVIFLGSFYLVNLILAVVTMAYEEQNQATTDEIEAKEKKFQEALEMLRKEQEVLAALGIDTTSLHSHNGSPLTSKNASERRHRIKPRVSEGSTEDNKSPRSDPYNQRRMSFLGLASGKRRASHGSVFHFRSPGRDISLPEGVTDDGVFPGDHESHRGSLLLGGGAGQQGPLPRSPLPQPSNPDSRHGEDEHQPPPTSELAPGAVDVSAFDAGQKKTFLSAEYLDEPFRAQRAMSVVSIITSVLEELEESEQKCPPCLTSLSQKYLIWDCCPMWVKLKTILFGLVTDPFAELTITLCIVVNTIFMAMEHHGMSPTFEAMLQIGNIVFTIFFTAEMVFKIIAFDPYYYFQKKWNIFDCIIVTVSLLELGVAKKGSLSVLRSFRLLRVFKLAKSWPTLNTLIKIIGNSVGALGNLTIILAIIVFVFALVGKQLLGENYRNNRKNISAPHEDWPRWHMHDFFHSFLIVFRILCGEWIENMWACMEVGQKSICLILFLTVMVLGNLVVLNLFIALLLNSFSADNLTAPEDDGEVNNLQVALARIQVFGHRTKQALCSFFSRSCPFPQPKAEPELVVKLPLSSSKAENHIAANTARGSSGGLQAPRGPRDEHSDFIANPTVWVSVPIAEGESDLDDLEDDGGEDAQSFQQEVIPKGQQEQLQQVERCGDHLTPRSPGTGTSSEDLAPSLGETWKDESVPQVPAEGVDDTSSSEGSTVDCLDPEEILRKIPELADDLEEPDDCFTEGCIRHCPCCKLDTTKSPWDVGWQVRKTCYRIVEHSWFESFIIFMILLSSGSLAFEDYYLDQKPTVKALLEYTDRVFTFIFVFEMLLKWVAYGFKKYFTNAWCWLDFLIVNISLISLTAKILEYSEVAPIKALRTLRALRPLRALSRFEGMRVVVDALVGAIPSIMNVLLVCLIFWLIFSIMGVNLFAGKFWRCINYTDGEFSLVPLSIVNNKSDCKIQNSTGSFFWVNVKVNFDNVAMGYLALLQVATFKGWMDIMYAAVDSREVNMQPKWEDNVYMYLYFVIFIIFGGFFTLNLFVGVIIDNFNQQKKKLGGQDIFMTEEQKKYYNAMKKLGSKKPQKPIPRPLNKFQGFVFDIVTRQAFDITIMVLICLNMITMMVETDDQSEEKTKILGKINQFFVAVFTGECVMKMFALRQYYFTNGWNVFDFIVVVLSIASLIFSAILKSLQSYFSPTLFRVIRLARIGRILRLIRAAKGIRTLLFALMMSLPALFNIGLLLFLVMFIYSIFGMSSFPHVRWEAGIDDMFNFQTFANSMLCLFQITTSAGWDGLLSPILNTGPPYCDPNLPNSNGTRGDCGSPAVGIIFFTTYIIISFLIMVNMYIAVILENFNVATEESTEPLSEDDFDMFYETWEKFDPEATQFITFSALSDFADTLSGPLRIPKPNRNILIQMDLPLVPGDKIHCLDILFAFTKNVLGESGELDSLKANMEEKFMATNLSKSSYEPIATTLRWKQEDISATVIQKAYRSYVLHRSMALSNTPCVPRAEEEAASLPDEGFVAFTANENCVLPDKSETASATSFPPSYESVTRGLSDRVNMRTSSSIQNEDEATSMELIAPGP

Row | SMILES | IC50 [1] [µM] | IC50 [2] [µM] | inhibition (INH) [3] | IC50 [4] [µM] | IC50 [5] [µM] | also measured
1 | CC(=O)NS(=O)(=O)c1ccc(NC(=O)c2cccn2Cc2ccccc2)cc1 | > 30 | 23 | – | – | – | –
2 | CC(=O)NS(=O)(=O)c1ccc(NC(=O)c2cccn2Cc2ccc(Cl)cc2)cc1 | – | – | Not Active | – | – | –
3 | C[C@H](Oc1ccc(Cl)cc1)C(=O)Nc1ccc(C(=O)NS(C)(=O)=O)cc1 | – | – | Not Active | – | – | –
4 | CN(C)S(=O)(=O)NC(=O)c1ccc(NC(=O)[C@@H]2C[C@H]2c2ccccc2)cc1 | – | – | Not Active | – | – | –
5 | CC1CCCCN1C(=O)c1ccc(NS(=O)(=O)c2ccc3[nH]c(=O)[nH]c3c2)cc1 (stereo not given) | > 30 | > 30 | – | – | – | –
6 | O=C(Nc1cccc(S(=O)(=O)Nc2nccs2)c1)[C@@H]1C[C@H]1c1ccccc1 | – | – | Not Active | > 30 | > 30 | –
7 | CC(=O)NS(=O)(=O)c1ccc(NC(=O)c2cc(Br)c(Br)n2-c2ccccc2)cc1 | > 30 | 19 | – | – | – | –
8 | O=C(Nc1cccc(S(=O)(=O)Nc2nccs2)c1)c1cc(Br)c(Br)n1Cc1ccccc1 | – | – | Not Active | > 30 | > 30 | –
9 | CS(=O)(=O)NC(=O)c1ccc(NC(=O)[C@@H]2C[C@H]2c2ccccc2)cc1 | > 30 | > 30 | Not Active | – | – | inhibition [6]: inactive; inhibition [7]: inactive; inhibition [8]: inactive; inhibition [9]: inactive; inhibition [10]: inactive; inhibition [11]: inactive
10 | CS(=O)(=O)NC(=O)c1ccc(NC(=O)c2cc(Br)c(Br)n2-c2ccccc2)cc1 | – | – | Not Active | – | – | –
11 | CN(C)CCC=C1c2ccccc2CCc2ccccc21 [AMITRIPTYLINE] | – | – | – | 11 | 6.9 | IC50 [12]: 10 µM; IC50 [13]: 2.3 µM; IC50 [14]: 20 µM; IC50 [15]: 1.2 µM
12 | CC(NS(=O)(=O)c1ccc(C2=CC(c3ccc(Cl)cc3)n3nnnc3N2)cc1)C(=O)O (stereo not given) | > 30 | > 30 | – | – | – | –
13 | CS(=O)(=O)NC(=O)c1ccc(NC(=O)c2cccn2Cc2ccc(Cl)cc2)cc1 | > 30 | > 30 | Not Active | – | – | inhibition [6]: inactive; inhibition [7]: inactive; inhibition [8]: inactive; inhibition [9]: inactive; inhibition [10]: inactive; inhibition [11]: inactive
14 | O=C(Nc1ccc(S(=O)(=O)Nc2nccs2)cc1)c1cccn1Cc1ccc(Cl)cc1 | – | – | Not Active | > 30 | > 30 | IC50 [12]: > 30 µM; IC50 [13]: 8.4 µM; IC50 [14]: > 30 µM; IC50 [15]: 3.7 µM
15 | CC(CCc1ccc(O)cc1)NC(=O)Nc1ccc(S(=O)(=O)N2CCCC2)cc1 (stereo not given) | > 30 | 20 | – | – | – | –
16 | C[C@@H](Oc1ccc(Cl)cc1)C(=O)Nc1ccc(C(=O)NS(C)(=O)=O)cc1 | – | – | Not Active | – | – | –
17 | CC(=O)NS(=O)(=O)c1ccc(NC(=O)CC(C)c2ccccc2)cc1 (stereo not given) | > 30 | 21 | – | – | – | –
18 | CC1CCCC(C)N1S(=O)(=O)c1ccc(NS(=O)(=O)c2ccc3c(c2)CC(=O)N3C)cc1 (stereo not given) | > 30 | 28 | – | – | – | –
19 | Cc1nn(C)cc1/C=C(\C#N)C(=O)Nc1ccc(S(=O)(=O)Nc2nccs2)cc1 | 26 | 3.8 | Not Active | > 30 | > 30 | inhibition [6]: inactive; inhibition [7]: inactive; inhibition [8]: inactive; inhibition [9]: inactive; inhibition [10]: inactive; inhibition [11]: inactive

Row | SMILES | IC50 [1] [µM] | IC50 [2] [µM] | inhibition (INH) [3] | IC50 [4] [µM] | IC50 [5] [µM] | also measured
20 | O=C(Nc1ccc(S(=O)(=O)Nc2nccs2)cc1)c1cccn1-c1ccccc1 | – | – | Not Active | > 30 | > 30 | –
21 | CN(C)S(=O)(=O)NC(=O)c1ccc(NC(=O)c2cccn2Cc2ccc(Cl)cc2)cc1 | – | – | Not Active | – | – | –
22 | CS(=O)(=O)NC(=O)c1ccc(NC(=O)C2CC2c2ccc(F)c(F)c2)cc1 (racemic) | > 30 | > 30 | Not Active | – | – | inhibition [6]: inactive; inhibition [7]: inactive; inhibition [8]: inactive; inhibition [9]: inactive; inhibition [10]: inactive; inhibition [11]: inactive
23 | O=C(Nc1nccs1)c1ccc(NC(=O)[C@@H]2C[C@H]2c2ccccc2)cc1 | – | – | – | > 30 | > 30 | IC50 [12]: > 30 µM; IC50 [13]: > 30 µM; IC50 [14]: > 30 µM; IC50 [15]: > 30 µM
24 | O=C(Nc1ccc(S(=O)(=O)Nc2nccs2)cc1)[C@@H]1C[C@H]1c1ccccc1 | – | – | – | – | – | IC50 ([1]; cho): 18 µM; IC50 ([2]; cho): 0.056 µM
25 | CC(=O)NS(=O)(=O)c1ccc(NC(=O)[C@@H]2C[C@H]2c2ccccc2)cc1 | – | – | Not Active | > 30 | > 30 | –
26 | CC(=O)NS(=O)(=O)c1ccc(NC(=O)c2cc(Br)c(Br)n2Cc2ccccc2)cc1 | – | – | Not Active | – | – | –
27 | O=C(Nc1ccc(S(=O)(=O)Nc2nccs2)cc1)c1cccn1Cc1ccccc1 | – | – | Not Active | > 30 | > 30 | –
28 | CS(=O)(=O)NC(=O)c1ccc(OC[C@@H]2C[C@H]2c2ccccc2)cc1 | – | – | Not Active | > 30 | > 30 | –
29 | O=C(Nc1ccc(S(=O)(=O)Nc2nccs2)cc1)c1cc(Br)c(Br)n1Cc1ccccc1 | – | – | Not Active | > 30 | > 30 | IC50 [12]: > 30 µM; IC50 [13]: 7.1 µM; IC50 [14]: > 30 µM; IC50 [15]: 3.5 µM
30 | CS(=O)(=O)NC(=O)c1ccc(NC(=O)c2cc(Br)c(Br)n2Cc2ccccc2)cc1 | – | – | Not Active | – | – | –
31 | CN(C)S(=O)(=O)NC(=O)c1ccc(NC(=O)c2cc3ccccc3o2)cc1 | – | – | Not Active | – | – | –
32 | Cc1nc(-c2c(Cl)cccc2Cl)sc1C(=O)N[C@@H](Cc1ccccc1)C(=O)O | – | – | Not Active | – | – | –
33 | NC1=N[C@H](O)[C@H]2[C@H]3O[C@]4(O)O[C@@H]([C@@H](O)[C@@]2(N1)[C@@H]4O)[C@]3(O)CO [TETRODOTOXIN] | 0.004 | 0.001 | – | – | – | –
34 | C[C@@H](Oc1ccc(Cl)cc1)C(=O)Nc1ccc(C(=O)NS(=O)(=O)N(C)C)cc1 | – | – | Not Active | – | – | –
35 | O=C(Nc1ccc(S(=O)(=O)Nc2nccs2)cc1)c1cc(Br)c(Br)n1-c1ccccc1 | – | – | Not Active | > 30 | > 30 | IC50 [12]: > 30 µM; IC50 [13]: 9.3 µM; IC50 [14]: > 30 µM; IC50 [15]: 3.4 µM
36 | CS(=O)(=O)NC(=O)c1cccc(OC[C@@H]2C[C@H]2c2ccccc2)c1 | > 30 | > 30 | Not Active | > 30 | > 30 | inhibition [6]: inactive; inhibition [7]: inactive; inhibition [8]: inactive; inhibition [9]: inactive; inhibition [10]: inactive; inhibition [11]: inactive
37 | O=C(Nc1cccc(S(=O)(=O)Nc2nccs2)c1)c1cccn1Cc1ccc(Cl)cc1 | – | – | Not Active | > 30 | > 30 | –
38 | O=C(Nc1cccc(S(=O)(=O)Nc2nccs2)c1)c1cccn1Cc1ccccc1 | – | – | Not Active | > 30 | > 30 | –
